Experimental data from ChEMBL document CHEMBL1671641, “1,5-benzodiazepines, a novel class of hepatitis C virus polymerase nonnucleoside inhibitors” (Antimicrob Agents Chemother, 2008).
Activity calls are given as the source filed them. No cut-off for these calls is given here.

Key:
Hepatitis C virus [1] = assay: Inhibition of Hepatitis C virus 1b J4 recombinant NS5B Cdelta 21 RNA dependent RNA polymerase mediated formation of first phosphodiester bond during the polymerization reaction at 10 uM after 60 mins; settings: Hepatitis C virus subtype 1b
Summary of the method: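 Buffer was 50 mM HEPES pH 7.5, 5 mM MgCl2, 5 mM MnCl2, 10 mM KCl, 1 mM DTT, at room temperature. In the time course, incubation was lengthened with inhibitor held at 10 μM. Products were phenol-extracted, ethanol-precipitated, denatured 3 min at 95°C, run on 8 M urea–20% polyacrylamide gels, and imaged.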

Hepatitis C virus [2] = assay: Ratio of EC50 for Hepatitis C virus 796 infected in HuH7 cells to EC50 for Hepatitis C virus 796 harboring NNI M414Q mutant site in NS5B infected in HuH7 cells; type: functional, Hepacivirus hominis, Huh-7
Summary of the method: (§1)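 NS5B NNI-site mutations were introduced into the genotype 1b ET subgenomic luciferase replicon by site-directed mutagenesis. RNA was made by in vitro transcription and tested in a transient-replication assay.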

Hepatitis C virus [3] = assay: Inhibition of Hepatitis C virus 1b J4 recombinant NS5B Cdelta 21 RNA dependent RNA polymerase overexpressed in Escherichia coli BL21 (DE3) by RdRp primer-dependent transcription assay; design: species or system Hepatitis C virus subtype 1b
MT4 = assay: Cytotoxicity against LTR-Luc transfected human MT4 cells […] after 3 days by ATPLite assay; type: cell-based; settings: mt4, 72 h, 72 h
Hepatitis C virus [4] = assay: Inhibition of Hepatitis C virus 1b J4 recombinant NS5B Cdelta 21 RNA dependent RNA polymerase overexpressed in Escherichia coli BL21 (DE3) assessed as [alpha-33P]UTP incorporation by RdRp primer-independent transcription assay; design: species or system Hepatitis C virus subtype 1b
Summary of the method: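 De novo (primer-independent) RdRp assay: 190 nM NS5BΔ21 (1b J4) with 86 nM HCV 3′ UTR template RNA, 0.5 mM each ATP/GTP/CTP, 10 μM UTP plus [α-³³P]UTP, in 20 mM Tris-HCl pH 7.5, 1 mM DTT, 5 mM MgCl₂, 20 mM NaCl. Incubated 2 h at room temperature, stopped with EDTA/tRNA, TCA-precipitated on filters, and scintillation-counted. Quadruplicate.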

Hepatitis C virus [5] = assay: Ratio of EC50 for Hepatitis C virus 796 infected in HuH7 cells to EC50 for Hepatitis C virus 796 harboring NNI M423T mutant site in NS5B infected in HuH7 cells; type: functional, Hepacivirus hominis, Huh-7; summary of the method: as §1
[6] = Inhibition of Gamma-aminobutyric acid type-A (GABAA) receptor by radioligand binding assay
Summary of the method: (§2)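 Radioligand binding assays for the GABA-A central BZD receptor and the peripheral BZD receptor were run as a single experiment in duplicate.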

[7] = Cytotoxicity against CMV-Luc transfected human HuH7 cells after 5 days; type: cell-based, Huh-7; settings: huh-7, 120 h, 120 h
Hepatitis C virus [8] = assay: Ratio of EC50 for Hepatitis C virus 796 infected in HuH7 cells to EC50 for Hepatitis C virus 796 harboring NNI P495L mutant site in NS5B infected in HuH7 cells; type: functional, Hepacivirus hominis, Huh-7; summary of the method: as §1
[9] = Cytotoxicity against human HuH7 cells after 5 days by resazurin assay; type: cell-based, Huh-7; settings: HuH7 cells
Summary of the method: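 Subconfluent HCV 1b subgenomic replicon cells, 500 per well and grown without G418, were incubated for 5 days with eight serial fourfold compound dilutions. Viability was read by resazurin. Values are means ± SD from two to eight independent experiments in quadruplicate.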

Hepatitis C virus [10] = assay: Ratio of EC50 for Hepatitis C virus 796 infected in HuH7 cells to EC50 for Hepatitis C virus 796 harboring NNI H95R mutant site in NS5B infected in HuH7 cells; type: functional, Hepacivirus hominis, Huh-7; summary of the method: as §1
Translocator protein = Translocator protein (Homo sapiens, UniProt P30536); assay: Inhibition of peripheral benzodiazepine BZD receptor by radioligand binding assay; summary of the method: as §2
[11] = Cytotoxicity against human HEK293T cells after 72 hrs by resazurin assay; type: cell-based, HEK-293T
Summary of the method: (§3)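 Cells were tested against eight serial fourfold dilutions for 72 h, at 3,000 cells/well for HEK293T and 4,000 cells/well for HepG2. Viability was read by resazurin staining. Values are means ± SD from two to eight independent experiments in quadruplicate.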

Hepatitis C virus [12] = assay: Ratio of EC50 for Hepatitis C virus 796 infected in HuH7 cells to EC50 for Hepatitis C virus 796 harboring NNI C316Y mutant site in NS5B infected in HuH7 cells; type: functional, Hepacivirus hominis, Huh-7; summary of the method: as §1
[13] = Cytotoxicity against human MT4 cells after 3 days by ATPLite assay; type: cell-based; settings: MT4 cells
Summary of the method: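 MT4 cells, 5,000 per well, were incubated 3 days at 37°C with eight serial fourfold compound dilutions. Cytotoxicity was read as intracellular ATP by ATPlite 1step luminescence. Values are means ± SD from two to eight independent experiments in quadruplicate.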

[14] = Cytotoxicity against human HepG2 cells after 72 hrs by resazurin assay; type: cell-based; settings: HepG2 cells; summary of the method: as §3
Hepatitis C virus [15] = assay: Ratio of EC50 for Hepatitis C virus 796 infected in HuH7 cells to EC50 for Hepatitis C virus 796 harboring NNI Y448A mutant site in NS5B infected in HuH7 cells; type: functional, Hepacivirus hominis, Huh-7; summary of the method: as §1
Hepatitis C virus [16] = assay: Antiviral activity against Hepatitis C virus 1b infected in human HuH7 cells assessed as inhibition of viral replication after 3 days by luciferase reporter assay; type: functional, organism-based, Hepacivirus hominis, genotype 1b, Huh-7; settings: huh-7
Summary of the method: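 HCV 1b subgenomic luciferase reporter replicon (clone ET) cells, 2,500 per well, were exposed to a nine-point 1/4 dilution series for 3 days. Replication was read as luciferase activity. Values are means ± SD from 2 to 23 independent experiments run in quadruplicate.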

Sequence of Translocator protein (P30536 whole entry): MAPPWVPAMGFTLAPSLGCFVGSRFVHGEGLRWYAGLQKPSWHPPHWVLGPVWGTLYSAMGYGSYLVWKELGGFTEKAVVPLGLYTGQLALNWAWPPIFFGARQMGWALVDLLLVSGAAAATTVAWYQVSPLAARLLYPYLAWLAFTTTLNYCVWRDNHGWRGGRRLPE

Structure (SMILES)	inhibition (Hepatitis C virus [1])	fold change (FC) (Hepatitis C virus [2])	IC50 (Hepatitis C virus [3]) [µM]	CC50 (MT4) [µM]	IC50 (Hepatitis C virus [4]) [µM]	fold change (FC) (Hepatitis C virus [5])	IC50 [6] [µM]	CC50 [7] [µM]	fold change (FC) (Hepatitis C virus [8])	CC50 at 120 h [9] [µM]	fold change (FC) (Hepatitis C virus [10])	IC50 (Translocator protein) [µM]	CC50 at 72 h [11] [µM]	fold change (FC) (Hepatitis C virus [12])	CC50 at 72 h [13] [µM]	CC50 at 72 h [14] [µM]	fold change (FC) (Hepatitis C virus [15])	EC50 (Hepatitis C virus [16]) [µM]
CC(=O)N1c2ccccc2NC2=C(C(=O)CC(C)(C)C2)C1c1ccc(OCc2ccccc2)c(Cl)c1 (single isomer, unassigned; 4a)	Active	–	–	–	–	–	–	–	–	–	–	–	–	–	–	–	–	–
CC(=O)N1c2cccc(O)c2NC2=C(C(=O)CC(C)(C)C2)C1c1ccc(OCc2ccccc2)cc1Cl (single isomer, unassigned; 7a)	–	10	0.05	16.2	0.05	10	> 30	12.8	10	46.2	10	> 30	> 25	10	56.5	31.2	10	1.2
